ChEMBL document CHEMBL3044571, “Identification of novel inhibitors of 1-aminocyclopropane-1-carboxylic acid synthase by chemical screening in Arabidopsis thaliana” (J Biol Chem, 2010)
The source made the active and inactive calls. No cut-off for these calls is given here.

Assays:
Arabidopsis thaliana [1] = assay: Inhibition of ethylene biosynthesis in Arabidopsis thaliana eto1-4 expressing 5 x EBS::LUC assessed as decrease ethylene level at 10 uM 3 days after germination in dark relative to aminoethoxyvinylglycine; assay type: functional; settings: 72 h
[2] = molecular target: T1, 1-aminocyclopropane-1-carboxylate synthase 5 (Arabidopsis thaliana, UniProt Q37001); assay: Inhibition of Arabidopsis thaliana recombinant ACS5 expressed in Escherichia coli (BL21) assessed as oxidation of ACC to ethylene preincubated for 30 min measured after 10 min by gas chromatography
T1 sequence (Q37001 whole entry): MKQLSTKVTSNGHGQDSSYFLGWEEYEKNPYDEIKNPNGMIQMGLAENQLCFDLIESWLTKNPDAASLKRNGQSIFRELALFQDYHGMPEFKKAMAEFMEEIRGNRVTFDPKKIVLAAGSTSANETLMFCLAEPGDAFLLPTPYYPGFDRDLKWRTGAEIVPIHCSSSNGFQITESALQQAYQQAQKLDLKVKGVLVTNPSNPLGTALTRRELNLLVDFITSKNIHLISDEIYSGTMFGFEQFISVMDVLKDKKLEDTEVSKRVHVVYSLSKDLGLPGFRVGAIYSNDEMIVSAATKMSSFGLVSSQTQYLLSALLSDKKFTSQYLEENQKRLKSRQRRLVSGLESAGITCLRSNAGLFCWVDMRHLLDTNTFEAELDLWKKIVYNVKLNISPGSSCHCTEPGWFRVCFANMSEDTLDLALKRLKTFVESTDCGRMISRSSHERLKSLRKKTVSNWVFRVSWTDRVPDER
How it was run: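 His-tagged recombinant ACS5 expressed in E. coli (IPTG induction, 16°C, 18 h) and purified on a HisTrap column. Enzyme (1 μg) in 2 ml buffer A (pH 8.0) with 10 μM PLP and 250 μM SAM, plus graded compound or DMSO, for 30 min at 25°C. Stopped with HgCl2 and NaOH:bleach, which oxidize ACC to ethylene, quantified by GC against an ACC standard curve. Duplicate, repeated ≥3 times.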

[3] = molecular target: T1, 1-aminocyclopropane-1-carboxylate synthase 5; assay: Uncompetitive inhibition of Arabidopsis thaliana recombinant ACS5 expressed in Escherichia coli (BL21) assessed as oxidation of ACC to ethylene by Lineweaver-Burk plot analysis
Arabidopsis thaliana [4] = assay: Inhibition of triple response phenotype in Arabidopsis thaliana seedlings expressing eto2-1 mutant by measuring hypocotyl elongation at 10 to 30 uM 3 days after germination in dark; assay type: functional, organism-based
Arabidopsis thaliana [5] = assay: Inhibition of triple response phenotype in Arabidopsis thaliana seedlings expressing eto1-4 mutant and 5 x EBS::LUC by measuring hypocotyl elongation at 1 to 5 uM 3 days after germination in dark; assay type: functional, organism-based
How it was run: (§1)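 Etiolated eto1-4 seedlings grown 3 days in the dark at 22°C on 0.5xMS agar containing graded compound, STS or AVG, with DMSO control. Seeds bleach-sterilized and stratified 3–4 days at 4°C beforehand. Hypocotyl length measured from stereomicroscope images; means of n ≥30 seedlings.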

Arabidopsis thaliana [6] = assay: Inhibition of triple response phenotype in Arabidopsis thaliana seedlings expressing eto1-4 mutant by measuring hypocotyl elongation at 10 uM 3 days after germination in dark; assay type: functional; settings: 72 h
Arabidopsis thaliana [7] = assay: Inhibition of triple response phenotype in Arabidopsis thaliana seedlings expressing eto1-4 mutant and 5 x EBS::LUC by measuring hypocotyl elongation at 0.1 to 1 uM 3 days after germination in dark; assay type: functional, organism-based; how it was run: as §1
Arabidopsis thaliana [8] = assay: Inhibition of triple response phenotype in Arabidopsis thaliana seedlings expressing ctr1-1 mutant by measuring hypocotyl elongation up to 50 uM 3 days after germination in dark; assay type: functional, organism-based
Arabidopsis thaliana [9] = assay: Inhibition of ethylene biosynthesis in Arabidopsis thaliana eto1-4 expressing 5 x EBS::LUC assessed as decrease ethylene level at 10 uM 3 days after germination in dark; assay type: functional, organism-based
Arabidopsis thaliana [10] = assay: Inhibition of triple response phenotype in Arabidopsis thaliana seedlings expressing 35S::EIN3 by measuring hypocotyl elongation at 10 uM 3 days after germination in dark; assay type: functional, organism-based
Arabidopsis thaliana [11] = assay: Inhibition of triple response phenotype in Arabidopsis thaliana seedlings expressing ctr1-1 mutant by measuring hypocotyl elongation at 10 uM 3 days after germination in dark; assay type: functional, organism-based
Arabidopsis thaliana [12] = assay: Inhibition of triple response phenotype in Arabidopsis thaliana seedlings expressing eto1-4 mutant by measuring hypocotyl elongation up to 50 uM 3 days after germination in dark; assay type: functional, organism-based
Arabidopsis thaliana [13] = assay: Inhibition of triple response phenotype in Arabidopsis thaliana seedlings expressing eto1-4 mutant and 5 x EBS::LUC by measuring hypocotyl elongation at >5 uM 3 days after germination in dark; assay type: functional, organism-based; how it was run: as §1
Arabidopsis thaliana [14] = assay: Inhibition of triple response phenotype in Arabidopsis thaliana seedlings expressing 35S::EIN3 by measuring hypocotyl elongation up to 50 uM 3 days after germination in dark; assay type: functional, organism-based

Work on `Cc1nc(Nc2ccc(F)cc2)nc2c1C(=O)CC(C)(C)C2` yielded an inhibition at 10 µM (Arabidopsis thaliana [1]) of 9%.

With `NCCO/C=C/C(N)C(=O)O` (centres undefined) [AMINOETHOXYVINYLGLYCINE] the IC50 [2] was 700 nM, the Ki [3] was 15 nM and the inhibition (Arabidopsis thaliana [4]) was “Active”. The inhibition (Arabidopsis thaliana [5]) was “Active” and the inhibition at 10 µM (Arabidopsis thaliana [6]) was 100%.

`O=S(O)(O)=S` [SILVER THIOSULFATE] showed an inhibition at 10 µM (Arabidopsis thaliana [6]; tested as the Ag salt or complex) of 84%.

`Cc1nc(Nc2ccccc2)nc2c1C(=O)CC(C)(C)C2` showed an inhibition at 10 µM (Arabidopsis thaliana [1]) of 67%.

For `CCCCc1nc(N)nc2c1C(=O)CC(C)(C)C2`, the inhibition at 10 µM (Arabidopsis thaliana [1]) was 22%.

Compound `CC1(C)CC(=O)c2cnc(NCc3ccc(F)cc3)nc2C1` has an inhibition at 10 µM (Arabidopsis thaliana [1]) of 69%.

Compound `CC1CC(=O)c2cnc(NCc3ccccc3)nc2C1` (centres undefined) has an inhibition at 10 µM (Arabidopsis thaliana [1]) of 54%.

With `CC1(C)CC(=O)c2cnc(NCc3ccccc3)nc2C1` the inhibition at 10 µM (Arabidopsis thaliana [1]) was 45%.

For `Cc1ccc(C2CC(=O)c3cnc(NC4CCCC4)nc3C2)cc1` (centres undefined), the inhibition (Arabidopsis thaliana [7]) was “Active”, the inhibition (Arabidopsis thaliana [8]) was “inactive” and the inhibition (Arabidopsis thaliana [9]) was “Active”. For the same compound, the inhibition at 10 µM (Arabidopsis thaliana [1]) was 87%, the inhibition (Arabidopsis thaliana [4]) was “Active” and the inhibition (Arabidopsis thaliana [10]) was “inactive”. For the same compound, the inhibition (Arabidopsis thaliana [11]) was “inactive”, the inhibition (Arabidopsis thaliana [12]) was “Active” and the inhibition at 10 µM (Arabidopsis thaliana [6]) was 66%. The inhibition (Arabidopsis thaliana [13]) was “Active” and the inhibition (Arabidopsis thaliana [14]) was “inactive”.

`CCCCNc1ncc2c(n1)CC(c1ccccc1)CC2=O` (centres undefined) showed an inhibition at 10 µM (Arabidopsis thaliana [1]) of 92% and an inhibition at 10 µM (Arabidopsis thaliana [6]) of 43%.

`O=C1CC(c2ccccc2Cl)Cc2nc(NC3CCCC3)ncc21` (centres undefined) showed an inhibition at 10 µM (Arabidopsis thaliana [1]) of 91% and an inhibition at 10 µM (Arabidopsis thaliana [6]) of 54%.

`CC1(C)CC(=O)c2cnc(Nc3ccc(F)cc3)nc2C1` showed an inhibition at 10 µM (Arabidopsis thaliana [1]) of 36%.

For `CC1(C)CC(=O)c2cnc(NC3CCCC3)nc2C1`, the inhibition (Arabidopsis thaliana [8]) was “inactive”, the inhibition (Arabidopsis thaliana [9]) was “Active” and the IC50 [2] was 7900 nM. For the same compound, the inhibition at 10 µM (Arabidopsis thaliana [1]) was 87%, the inhibition (Arabidopsis thaliana [4]) was “Active” and the inhibition (Arabidopsis thaliana [10]) was “inactive”. For the same compound, the inhibition (Arabidopsis thaliana [11]) was “inactive”, the inhibition (Arabidopsis thaliana [12]) was “Active” and the inhibition at 10 µM (Arabidopsis thaliana [6]) was 55%. The inhibition (Arabidopsis thaliana [14]) was “inactive”.

`CC1(C)CC(=O)c2cnc(Nc3ccccc3)nc2C1` gave an inhibition at 10 µM (Arabidopsis thaliana [1]) of 77% and an inhibition at 10 µM (Arabidopsis thaliana [6]) of 29%.

`CC1CC(=O)c2cnc(Nc3ccccc3)nc2C1` (centres undefined) gave an inhibition at 10 µM (Arabidopsis thaliana [1]) of 82% and an inhibition at 10 µM (Arabidopsis thaliana [6]) of 28%.

`COc1ccc(C2CC(=O)c3cnc(Nc4ccccc4)nc3C2)cc1` (centres undefined) was tested, and the inhibition (Arabidopsis thaliana [7]) was “Active”, the inhibition (Arabidopsis thaliana [8]) was “inactive” and the inhibition (Arabidopsis thaliana [9]) was “Active”. The inhibition at 10 µM (Arabidopsis thaliana [1]) was 93%, the Ki [3] was 23 nM and the inhibition (Arabidopsis thaliana [4]) was “Active”. The inhibition (Arabidopsis thaliana [10]) was “inactive”, the inhibition (Arabidopsis thaliana [11]) was “inactive” and the inhibition (Arabidopsis thaliana [12]) was “Active”. For the same compound, the inhibition at 10 µM (Arabidopsis thaliana [6]) was 77%, the inhibition (Arabidopsis thaliana [13]) was “Active” and the inhibition (Arabidopsis thaliana [14]) was “inactive”.
